Data taken from ChEMBL document CHEMBL1806414, “Synthesis and anticonvulsant activity of 7-phenyl-6,7-dihydro-[1,2,4]triazolo[1,5-a]pyrimidin-5(4H)-ones and their derivatives” (Eur J Med Chem, 2011).
Active and inactive are the calls of the source. No cut-off for these calls is given here.

Assays:
Mus musculus [1] = species on record: Mus musculus; assay: Protective index, ratio of TD50 for neurotoxicity in Kunming mouse to ED50 for inhibition of MES-induced seizures in Kunming mouse; type: functional
[2] = Neurotoxicity in ip dosed Kunming mouse by rotarod test; type: toxicity, organism-based; conditions: in vivo
Method in brief: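 Phase-II rotarod test in KunMing mice trained on a 3.2 cm rod at 10 rpm, DMSO vehicle. Groups of 10 mice got graded i.p. doses until at least three points fell within 10–90% minimal neurotoxicity, giving the median toxic dose.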

Mus musculus [3] = assay: Anticonvulsant activity against maximal electric shock-induced seizures in ip dosed Kunming mouse assessed as median effective dose; type: functional
Method in brief: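 Phase-II MES test in KunMing mice (18–22 g), DMSO vehicle, corneal electrode stimulus 0.2 s. Groups of 10 mice got a range of i.p. doses until at least three points fell within 10–90% seizure protection, giving the median effective dose. Endpoint is abolition of tonic hind-leg extension.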

Mus musculus [4] = assay: Neurotoxicity in Kunming mouse at 300 mg/kg, ip after 4 hrs; type: toxicity, organism-based; design: dose 300 mg/kg, route intraperitoneal; conditions: in vivo
Method in brief: (§1)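 Rotarod neurotoxicity in KunMing mice (18–22 g) trained on a 3.2 cm diameter rod at 10 rpm. Compounds in DMSO were given i.p. at 30, 100 and 300 mg/kg, three mice per dose, and tested at 0.5 h and 4 h after dosing.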

Mus musculus [5] = assay: Neurotoxicity in Kunming mouse at 100 mg/kg, ip after 4 hrs; type: toxicity, organism-based; design: dose 100 mg/kg, route intraperitoneal; conditions: in vivo; method in brief: as §1
Mus musculus [6] = assay: Neurotoxicity in Kunming mouse at 300 mg/kg, ip after 0.5 hrs; type: toxicity, organism-based; design: dose 300 mg/kg, route intraperitoneal; conditions: in vivo; method in brief: as §1
Mus musculus [7] = assay: Neurotoxicity in Kunming mouse at 100 mg/kg, ip after 0.5 hrs; type: toxicity, organism-based; design: dose 100 mg/kg, route intraperitoneal; conditions: in vivo; method in brief: as §1
Mus musculus [8] = assay: Anticonvulsant activity in Kunming mouse assessed as protection against maximal electric shock-induced seizures at 300 mg/kg, ip measured after 4 hrs; type: functional, organism-based; design: dose 300 mg/kg
Method in brief: (§2)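 KunMing mice (18–22 g), compounds dissolved in DMSO, given i.p. at 30, 100 and 300 mg/kg, three mice per dose. Current applied through corneal electrodes for 0.2 s at 0.5 h and 4 h after dosing. Protection is abolition of tonic hind-leg extension, scored as protected/tested.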

Mus musculus [9] = assay: Anticonvulsant activity in Kunming mouse assessed as protection against maximal electric shock-induced seizures at 100 mg/kg, ip measured after 4 hrs; type: functional, organism-based; design: dose 100 mg/kg; method in brief: as §2
Mus musculus [10] = assay: Anticonvulsant activity in Kunming mouse assessed as protection against maximal electric shock-induced seizures at 30 mg/kg, ip measured after 4 hrs; type: functional, organism-based; design: dose 30 mg/kg; method in brief: as §2
Mus musculus [11] = assay: Anticonvulsant activity in Kunming mouse assessed as protection against maximal electric shock-induced seizures at 300 mg/kg, ip measured after 0.5 hrs; type: functional, organism-based; design: dose 300 mg/kg; method in brief: as §2
Mus musculus [12] = assay: Anticonvulsant activity in Kunming mouse assessed as protection against maximal electric shock-induced seizures at 100 mg/kg, ip measured after 0.5 hrs; type: functional, organism-based; design: dose 100 mg/kg; method in brief: as §2
Mus musculus [13] = assay: Anticonvulsant activity in Kunming mouse assessed as protection against maximal electric shock-induced seizures at 30 mg/kg, ip measured after 0.5 hrs; type: functional, organism-based; design: dose 30 mg/kg; method in brief: as §2
Mus musculus [14] = assay: Anticonvulsant activity in Kunming mouse assessed as inhibition of thiosemicarbazide-induced tonic seizures at 30 mg/kg, ip after 2.5 hrs; type: functional; design: scale not given: the % may be the effect or the level left; conditions: route intraperitoneal
Method in brief: (§3)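 Thiosemicarbazide, 50 mg/kg i.p., was given 0.5 h after compound or DMSO to KunMing mice, 10 per group. Mice were caged individually and observed for 2.5 h for clonic and tonic seizures and deaths.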

Mus musculus [15] = assay: Anticonvulsant activity in Kunming mouse assessed as inhibition of thiosemicarbazide-induced clonic seizures at 30 mg/kg, ip after 2.5 hrs; type: functional; design: scale not given: the % may be the effect or the level left; conditions: route intraperitoneal; method in brief: as §3
Mus musculus [16] = assay: Anticonvulsant activity in Kunming mouse assessed as inhibition of 3-mercaptopropionic acid-induced tonic seizures at 30 mg/kg, ip after 0.5 hrs; type: functional; design: scale not given: the % may be the effect or the level left; conditions: route intraperitoneal
Method in brief: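 Kunming mice (18–22 g, 10/group) received test compound i.p. in DMSO; 0.5 h later 3-mercaptopropionic acid, 60 mg/kg in saline, was given s.c. Mice were scored for clonic seizures, tonic seizures (hind-leg extension) and deaths.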

Mus musculus [17] = assay: Anticonvulsant activity in Kunming mouse assessed as inhibition of 3-mercaptopropionic acid-induced clonic seizures at 30 mg/kg, ip after 0.5 hrs; type: functional; design: scale not given: the % may be the effect or the level left; conditions: route intraperitoneal
Method in brief: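 3-Mercaptopropionic acid, 60 mg/kg in saline, was injected s.c. 0.5 h after i.p. compound or DMSO in KunMing mice, 10 per group. Clonic and tonic seizures and deaths were scored.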

Mus musculus [18] = assay: Anticonvulsant activity in Kunming mouse assessed as inhibition of isoniazid-induced death at 50 mg/kg, ip after 1 hrs; type: functional; design: scale not given: the % may be the effect or the level left; conditions: route intraperitoneal
Mus musculus [19] = assay: Anticonvulsant activity in Kunming mouse assessed as inhibition of isoniazid-induced tonic seizures at 50 mg/kg, ip after 1 hrs; type: functional; design: scale not given: the % may be the effect or the level left; conditions: route intraperitoneal
Method in brief: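 Isoniazid given at 250 mg/kg, a dose convulsing all controls, to KunMing mice pretreated i.p. with compound or DMSO. Mice were caged individually and observed for 1 h, counting clonic seizures, tonic seizures and deaths.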

Mus musculus [20] = assay: Anticonvulsant activity in Kunming mouse assessed as inhibition of isoniazid-induced clonic seizures at 50 mg/kg, ip after 1 hrs; type: functional; design: scale not given: the % may be the effect or the level left; conditions: route intraperitoneal
Mus musculus [21] = assay: Anticonvulsant activity in Kunming mouse assessed as inhibition of subcutaneous pentylenetetrazol-induced tonic seizures at 50 mg/kg, ip after 0.5 hrs; type: functional; design: scale not given: the % may be the effect or the level left
Mus musculus [22] = assay: Anticonvulsant activity in Kunming mouse assessed as inhibition of subcutaneous pentylenetetrazol-induced clonic seizures at 50 mg/kg, ip after 0.5 hrs; type: functional; design: scale not given: the % may be the effect or the level left
Method in brief: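 Compound or vehicle (DMSO) given i.p. to KunMing mice, 10 per group, before the pentylenetetrazol challenge. Mice were held in individual cages and observed for 0.5 h. Clonic seizures, tonic seizures (hind-leg extension) and deaths were counted.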

Mus musculus [23] = assay: Anticonvulsant activity in Kunming mouse assessed as inhibition of bicuculline-induced clonic seizures at 30 mg/kg, ip after 0.5 hrs; type: functional; design: scale not given: the % may be the effect or the level left; conditions: route intraperitoneal
Method in brief: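 Bicuculline, 5.4 mg/kg s.c. and used within 15–45 min of preparation, was given 0.5 h after i.p. compound or DMSO to KunMing mice, 10 per group. Mice were isolated and observed for at least 0.5 h for clonic seizures, tonic seizures and lethality.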

Mus musculus [24] = assay: Anticonvulsant activity in Kunming mouse assessed as inhibition of bicuculline-induced tonic seizures at 30 mg/kg, ip after 0.5 hrs; type: functional; design: scale not given: the % may be the effect or the level left; conditions: route intraperitoneal
Method in brief: (§4)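 Kunming mice (18–22 g, 10/group) received test compound i.p. in DMSO; 0.5 h later bicuculline, 5.4 mg/kg, was given s.c. within 15–45 min of preparation. Mice were isolated and observed for at least 0.5 h for clonic seizures, tonic seizures and lethality.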

Mus musculus [25] = assay: Anticonvulsant activity in Kunming mouse assessed as inhibition of bicuculline-induced death at 30 mg/kg, ip after 0.5 hrs; type: functional; design: scale not given: the % may be the effect or the level left; conditions: route intraperitoneal; method in brief: as §4

| Compound | Ratio TD50/ED50 (Mus musculus [1]) | TD50 [2] | ED50 (Mus musculus [3]) | Activity (Mus musculus [4]) | Activity (Mus musculus [5]) | Activity (Mus musculus [6]) | Activity (Mus musculus [7]) | Activity (Mus musculus [8]) | Activity (Mus musculus [9]) | Activity (Mus musculus [10]) | Activity (Mus musculus [11]) | Activity (Mus musculus [12]) | Activity (Mus musculus [13]) | Activity (Mus musculus [14]) | Activity (Mus musculus [15]) | Activity (Mus musculus [16]) | Activity (Mus musculus [17]) | Activity (Mus musculus [19]) | Activity (Mus musculus [20]) | Activity (Mus musculus [21]) | further results |
| --- | --- | --- | --- | --- | --- | --- | --- | --- | --- | --- | --- | --- | --- | --- | --- | --- | --- | --- | --- | --- | --- |
| O=C1CC(c2cccc(Br)c2)n2ncnc2N1 (stereo unspecified) | 7 | 592 mg/kg | 84.9 mg/kg | Non-toxic | Non-toxic | Non-toxic | Non-toxic | inactive | inactive | inactive | Active | Active | inactive | – | – | – | – | – | – | – | – |
| O=C1CC(c2ccccc2Br)n2ncnc2N1 (stereo unspecified) | 34.8 | 685 mg/kg | 19.7 mg/kg | Non-toxic | Non-toxic | Non-toxic | Non-toxic | inactive | inactive | inactive | Active | Active | Active | 0% | 100% | 0% | 100% | 0% | 100% | 0% | Activity (Mus musculus [18]): 30%; Activity (Mus musculus [22]): 0%; Activity (Mus musculus [23]): 100%; Activity (Mus musculus [24]): 10%; Activity (Mus musculus [25]): 50% |
| O=C1CC(c2ccccc2)n2ccnc2N1 (stereo unspecified) | 6.7 | 458 mg/kg | 68.2 mg/kg | Non-toxic | Non-toxic | Non-toxic | Non-toxic | inactive | inactive | inactive | Active | Active | inactive | – | – | – | – | – | – | – | – |
| NC(=O)N1c2ccccc2C=Cc2ccccc21 [CARBAMAZEPINE] | 6.4 | – | 11.8 mg/kg | – | – | – | – | – | – | – | – | – | – | 0% | 100% | 0% | 100% | 0% | 50% | 0% | Activity (Mus musculus [22]): 100%; Activity (Mus musculus [23]): 100%; Activity (Mus musculus [24]): 0%; Activity (Mus musculus [25]): 20% |
| O=C1CC(c2cccc(C(F)(F)F)c2)n2ncnc2N1 (stereo unspecified) | 2.9 | 158 mg/kg | 54.8 mg/kg | Non-toxic | Non-toxic | Toxic | – | inactive | inactive | inactive | Active | Active | inactive | – | – | – | – | – | – | – | – |
